# Bioassay records: PubChem, several laboratories
# In the library only some 4.8% were active in any assay of this set; here they are far more common.
# PAFAH1B2 FP inh: PAFAH1B2 enzyme inhibitors, primary screen, biochemical, fluorescence polarization, human; recombinant PAFAH1B2, FP-rhodamine activity probe; hit rate 1.2% among 340,000; inhibition, % at 3.39 µM; AID 492953, 2010;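 active = inhibition above the mean of all tested compounds plus 3 SD, cut at about 24% in these data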;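 note: 0% = enzyme with DMSO and 100% = wells lacking PAFAH1B2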
# Target sequence (P68402 whole entry, looked up): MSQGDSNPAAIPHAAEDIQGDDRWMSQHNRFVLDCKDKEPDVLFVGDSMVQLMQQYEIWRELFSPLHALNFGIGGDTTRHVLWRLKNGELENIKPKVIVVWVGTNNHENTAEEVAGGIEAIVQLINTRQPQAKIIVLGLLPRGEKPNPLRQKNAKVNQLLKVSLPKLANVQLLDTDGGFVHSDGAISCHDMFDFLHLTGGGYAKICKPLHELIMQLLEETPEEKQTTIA
# UCH37 inh: inhibitors of human UCH37 deubiquitinase, primary screen, biochemical, Ub-AMC cleavage, fluorescence; Ubiquitin carboxyl-terminal hydrolase isozyme L5 (Homo sapiens), Q9Y5K5; purified proteasome/UCH37; inhibition, % (no concentration beside the values); hit rate 0.33% among 330,000; AID 588478, 2011;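 active = mean inhibition over replicate wells above about 20%, limit read from the data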;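 note: 0% = compound-free wells with enzyme and 100% = wells lacking proteasome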
# Target sequence (Q9Y5K5 whole entry, looked up): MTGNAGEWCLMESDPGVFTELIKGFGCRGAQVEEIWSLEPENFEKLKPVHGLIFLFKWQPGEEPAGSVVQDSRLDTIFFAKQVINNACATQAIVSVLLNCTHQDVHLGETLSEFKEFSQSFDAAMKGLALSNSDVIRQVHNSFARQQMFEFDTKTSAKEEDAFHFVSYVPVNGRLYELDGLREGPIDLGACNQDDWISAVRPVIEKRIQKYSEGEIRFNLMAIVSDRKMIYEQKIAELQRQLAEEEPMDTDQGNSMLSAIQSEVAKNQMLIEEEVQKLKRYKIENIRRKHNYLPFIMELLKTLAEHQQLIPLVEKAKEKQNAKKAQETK
#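 Assay system: Proteasome-bound UCH37. Buffer or medium: pH 7.4 Tris-HCl (50 mM) with ovalbumin, ATP-MgCl2, DTT. Incubation: 30 min preincubation with enzyme, 25 min cleavage at room temperature. Measured by: fluorescence, ex 355 nm, em 460 nm. Read-out basis: percent inhibition. Control set: wells without proteasome as full block, compound-free enzyme plus substrate as uninhibited.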
# PAFAH2 FP inh: PAFAH2 enzyme inhibitors, primary screen, biochemical, fluorescence polarization, human. AID 492956, 2010. Platelet-activating factor acetylhydrolase 2, cytoplasmic (Homo sapiens), Q99487. inhibition, % at 3.39 µM. hit rate 0.99% among 340,000. recombinant PAFAH2, FP-rhodamine activity probe;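 active = inhibition above the mean over all tested compounds plus 3 SD, cut at about 30% in these data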;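 note: inhibitors block probe labeling of enzyme so polarization drops; 0% = enzyme with DMSO and 100% = wells lacking PAFAH2 protein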
# PAFAH1B3 FP inh: PAFAH1B3 enzyme inhibitors, primary screen, biochemical, fluorescence polarization, human. AID 492972, 2010. hit rate 0.28% among 340,000. inhibition, % at 3.39 µM. recombinant PAFAH1B3, FP-rhodamine probe;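 active = inhibition above the screen-wide average of all tested compounds plus 3 SD, cut at about 25% in these data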;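 note: 0% = enzyme with DMSO only and 100% = wells lacking PAFAH1B3 protein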
# NR3A LBD binder: binders of NR3A ligand-binding domain, primary screen, biophysical, differential scanning fluorimetry, uHTS | Glutamate receptor ionotropic, NMDA 3A (GRIN3A) ligand-binding domain | NR3A LBD differential scanning fluorimetry, Tm shift; 0% = protein alone, 100% = glycine-bound protein | Tm shift relative to glycine control, % at 25 µM | hit rate 2.5% among 340,000;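 active = melting temperature shift of at least 10% of the positive control shift, at one fixed dose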
# pPAFAH inh: pPAFAH enzyme inhibitors, primary screen, biochemical, fluorescence polarization, human. Platelet-activating factor acetylhydrolase (Homo sapiens), Q13093. recombinant pPAFAH, FP-rhodamine probe fluorescence polarization. inhibition, % at 3.39 µM. hit rate 1.5% among 330,000. AID 463082, 2010;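 active = inhibition above the mean inhibition across the screen plus 3 SD, cut at about 25% in these data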;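 note: inhibitors block binding of the rhodamine activity-based probe so polarization drops; 0% = enzyme with DMSO and 100% = wells lacking pPAFAH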
# PAFAH2 FP conf: PAFAH2 enzyme inhibitors, confirmation, biochemical, fluorescence polarization, human; shares compounds with PAFAH2 FP inh; recombinant PAFAH2, FP-rhodamine activity probe; inhibition, % at 3.39 µM; hit rate 65% among 2,300;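 active = mean inhibition over three repeats above a set limit taken from the earlier primary screen, cut at about 30% in these data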;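 note: inhibitor blocks binding of rhodamine activity probe so polarization falls; 0% = enzyme with DMSO and 100% = wells lacking PAFAH2 protein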
# An asterisk follows results filed as active; · = no result given.
SMILES,PAFAH1B2 FP inh,UCH37 inh,PAFAH2 FP inh,PAFAH1B3 FP inh,NR3A LBD binder,pPAFAH inh,PAFAH2 FP conf
CN(C)C(CNC(=O)c1ccc(S(=O)(=O)Nc2ccccc2F)cc1)c1ccco1 (centres undefined),-1,-10,-10,6,3,3,·
CC(=NS(=O)(=O)c1ccc(C)cc1)N1CCN(S(=O)(=O)c2ccccc2)C1,·,5,·,·,·,·,·
CCOc1cc(C(=O)OCC(=O)Nc2ccc(Cl)cn2)ccc1OCC(=O)N1CCOCC1,2,1,83*,3,-2,22,71*
COCCNC(=S)NN=C(C)c1ccc(OC)cc1,·,5,·,·,·,·,·
COc1cc2nc(-c3ccc(Br)o3)oc(=O)c2cc1OC,-2,-3,53*,5,0,3,41*
CC(C)NC(=S)NN=Cc1ccc(C(C)(C)C)cc1,·,2,·,·,·,·,·
O=C(CN1C(=O)C2CC=CCC2C1=O)Nc1nnc(SCc2c(Cl)cccc2Cl)s1 (centres undefined),9,3,78*,0,-7,12,74*
Nc1ccc(C(=O)OCC(=O)NC2CC2)cc1[N+](=O)[O-],6,7,59*,2,1,0,48*
Cc1c(C=NNC(=O)c2cc3ccccc3o2)c2ccccc2n1C,·,-30,·,·,·,·,·
CSc1ccc(C=NNC(=O)CC(=O)NC(C)C)cc1,·,-11,·,·,·,·,·
CCCC(C)NC(=O)COC(=O)c1cccc(NS(C)(=O)=O)c1 (centres undefined),2,1,37*,1,-1,4,22
CN(C)c1ccc(-c2nc3ccccn3c2N=Cc2ccc(Br)cc2)cc1,·,1,·,·,·,·,·
CC(=NNC(=O)CSc1ccccn1)c1ccc([N+](=O)[O-])cc1,·,2,·,·,·,·,·
Cc1ccc(C(=O)OCC(=O)c2ccc[nH]2)s1,5,1,35*,6,-3,11,31*
O=C(c1ccccc1)n1nc(-c2ccccc2)nc1NCc1ccco1,3,1,9,10,-1,3,·
CC(=O)Nc1ccc(-c2csc(Nc3ncccn3)n2)cc1,1,·,-11,2,4,-1,·
O=[N+]([O-])c1ccc(CN2CCCCCC2)s1,5,7,32*,5,-1,5,11
COc1ccc(C(=O)O/N=C(\C)c2ccccc2)cc1,1,·,62*,3,-1,10,45*
CC1C=CCC2C(=O)N(c3ccc(Cl)cc3O)C(=O)C12 (centres undefined),7,4,35*,9,-1,3,23
CC(=O)Nc1cccc2c1Cc1ccccc1-2,2,3,42*,2,36*,9,-2
CC(=O)Nc1ccc(NC(=O)CSC2=NS(=O)(=O)c3cc(F)ccc3N2)cc1,6,3,-3,-1,-2,5,·
CC(C)(CC(=O)OCC(=O)Nc1ccccc1F)CC1=NS(=O)(=O)c2ccccc2N1,-7,1,31*,1,3,0,28
CN(C)Cc1c(C(=O)NN=Cc2cccs2)nnn1-c1nonc1N,·,8,·,·,·,·,·
O=C(COC(=O)c1ccc(Br)cc1)NC1CCCC1,-1,3,67*,4,-3,18,69*
CC(C)(C)OC(=O)C(C)(C)ON=C(C(=O)O)c1csc(N)n1,·,4,·,·,·,·,·
SMILES,PAFAH1B2 FP inh,UCH37 inh,PAFAH2 FP inh,PAFAH1B3 FP inh,NR3A LBD binder,pPAFAH inh,PAFAH2 FP conf
O=C(CC1NC2CCCCC2NC1=O)Nc1cccc(C(F)(F)F)c1 (centres undefined),-1,5,36*,-4,1,4,14
CCN(CC)c1ccc(C(=O)OCC(=O)N(C)Cc2ccccc2)cc1,1,8,48*,4,-3,15,36*
CC1CCCCC1NC(=O)COC(=O)c1ccc2c(c1)NC(=O)CS2 (centres undefined),5,0,86*,-1,-1,-2,77*
O=C(COC(=O)c1ccc2c(c1)OCO2)NCc1ccc(Cl)cc1,10,7,44*,4,0,3,40*
COCCN(C(=S)Nc1c(C)cc(C)cc1C)C(C)c1cccs1 (centres undefined),2,4,31*,5,-4,7,28
Cc1ccc(NC(=O)COC(=O)c2ccc(CN3CCCC3=O)cc2)c(Cl)c1,3,-1,69*,0,-2,10,71*
O=[N+]([O-])c1cccc(NN=Cc2cccc3ccccc23)c1,·,10,·,·,·,·,·
C=CCOc1ccc(/C=C/C(=O)OCC(=O)NCc2ccco2)cc1,0,0,46*,8,2,6,36*
O=C(Nc1ccc(-c2csc(Nc3ccccc3)n2)cc1)c1cc([N+](=O)[O-])cc(C(F)(F)F)c1,23,-1,50*,22,24*,2,-8
COc1ccccc1C/C(N)=N/OC(=O)c1ccco1,0,5,58*,6,-2,5,62*
COC(=O)c1ccc(C=NNC(=S)NC(C)C)cc1,·,-1,·,·,·,·,·
O=C(COc1ccccc1)Nc1ccc([N+](=O)[O-])cc1,0,3,-7,6,-2,11,·
CCN(CC)c1ccc(C=NN=C(N)N)c(O)c1,·,-20,·,·,·,·,·
CC(C)C(=O)Nc1ccc(NC(=O)c2cc3ccccc3o2)cc1,0,-4,-3,1,3,7,·
O=[N+]([O-])c1cc2c(cc1C=Nc1ccccc1)OCO2,3,·,6,10,-4,12,·
Cc1c(C(=O)Nc2ccc(S(N)(=O)=O)cc2)oc2ccc(Cl)cc12,-2,-12,-1,3,-8,-2,·
O=C(COC(=O)c1ccc2c(c1)OCCO2)Nc1ccc(F)cc1F,6,3,77*,6,2,14,62*
CC(NC(=O)COC(=O)c1ccc(CO)cc1)C1CC2CCC1C2 (centres undefined),2,5,68*,2,1,1,64*
Cc1cc(=O)n2nc(N3CCC(C(=O)NC(C)c4ccccc4)CC3)sc2n1 (centres undefined),5,-1,-5,-1,2,4,·
O=C(NN=Cc1cc([N+](=O)[O-])ccc1O)C1CC1,·,12,·,·,·,·,·
